Experimental data reported in ChEMBL document CHEMBL1146234, “Synthesis and biological evaluation of N-pyrazolyl-N'-alkyl/benzyl/phenylureas: a new class of potent inhibitors of interleukin 8-induced neutrophil chemotaxis” (J Med Chem, 2007).
The source made the active and inactive calls. The rule behind the calls is not given here.

Experiments:
[1] = biological target: T1, C-X-C chemokine receptor type 2 (Homo sapiens) (UniProt P25025); assay: Binding affinity to CXCR2
T1 sequence (whole entry): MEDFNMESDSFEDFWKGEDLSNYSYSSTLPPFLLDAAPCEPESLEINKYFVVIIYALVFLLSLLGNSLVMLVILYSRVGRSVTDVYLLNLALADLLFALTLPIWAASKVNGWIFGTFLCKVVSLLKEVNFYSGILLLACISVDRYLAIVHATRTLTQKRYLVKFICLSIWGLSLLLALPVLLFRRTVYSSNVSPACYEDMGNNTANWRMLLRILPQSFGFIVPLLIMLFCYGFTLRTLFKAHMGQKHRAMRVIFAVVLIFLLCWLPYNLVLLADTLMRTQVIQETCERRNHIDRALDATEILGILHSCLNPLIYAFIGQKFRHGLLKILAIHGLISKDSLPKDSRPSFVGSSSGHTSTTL

[2] = biological target: T2, C-C chemokine receptor type 1 (Homo sapiens) (UniProt P32246); assay: Binding affinity to CCR1
T2 sequence (whole entry): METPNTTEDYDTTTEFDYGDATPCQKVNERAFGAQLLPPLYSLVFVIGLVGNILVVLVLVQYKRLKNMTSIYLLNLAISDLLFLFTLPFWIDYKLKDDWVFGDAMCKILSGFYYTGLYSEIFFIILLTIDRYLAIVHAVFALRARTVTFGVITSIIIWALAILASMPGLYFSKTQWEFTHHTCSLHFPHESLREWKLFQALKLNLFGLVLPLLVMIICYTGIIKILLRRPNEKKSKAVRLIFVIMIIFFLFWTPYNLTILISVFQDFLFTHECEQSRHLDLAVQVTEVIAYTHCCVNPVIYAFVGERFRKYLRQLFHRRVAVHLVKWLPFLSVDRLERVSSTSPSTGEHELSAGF

[3] = biological target: C-C chemokine receptor type 2 (Homo sapiens) (UniProt P41597); assay: Binding affinity to CCR2
Sequence of C-C chemokine receptor type 2 (Homo sapiens) (P41597 whole entry, looked up): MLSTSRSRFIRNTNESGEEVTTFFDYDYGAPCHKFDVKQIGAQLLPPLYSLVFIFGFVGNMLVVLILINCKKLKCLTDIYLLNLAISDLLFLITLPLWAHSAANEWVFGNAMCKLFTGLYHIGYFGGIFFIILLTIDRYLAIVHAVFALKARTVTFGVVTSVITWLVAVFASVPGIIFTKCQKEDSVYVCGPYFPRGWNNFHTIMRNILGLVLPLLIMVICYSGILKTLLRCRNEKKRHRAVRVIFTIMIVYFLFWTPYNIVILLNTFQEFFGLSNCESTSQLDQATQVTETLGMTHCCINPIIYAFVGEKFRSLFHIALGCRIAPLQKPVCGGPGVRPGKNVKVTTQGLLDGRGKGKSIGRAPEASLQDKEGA

Homo sapiens [4] = species: Homo sapiens; assay: Inhibition of pyk2 60-70Kda region in human neutrophils assessed as reduction of IL8 stimulated tyrosin phosphorylation at 0.05 uM after 30 mins
Method in brief: (§1)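 Neutrophils (2.5 × 10⁷ cells/mL) were treated with 10⁻³ M diisopropylfluorophosphate for 30 min at room temperature. They were then incubated 30 min ± compound and stimulated with 10⁻⁷ M IL8 for 0.5 min. Samples were boiled in SDS buffer and run on 7.5-20% SDS-PAGE, then blotted to nitrocellulose. Blots were probed overnight at 4 °C with anti-phosphotyrosine mAb 4G10 and detected by ECL. Ponceau S staining confirmed equal loading.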

Homo sapiens [5] = species: Homo sapiens; assay: Inhibition of pyk2 50Kda region in human neutrophils assessed as reduction of IL8 stimulated tyrosin phosphorylation at 0.05 uM after 30 mins; method in brief: as §1
Neutrophil = assay: Reduction of IL8-stimulated F-actin polymerization in human neutrophils; type: functional; design: scale not given: the % may be the effect or the level left
Method in brief: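 Donor neutrophils were incubated ± compound, washed three times, then stimulated 30 min with medium or 100 nM IL8. Cytospins were stained with Alexa Fluor 488-phalloidin and examined by fluorescence microscopy. Mean fluorescence density came from linear per-cell measurement across ≥5 random fields per slide, in duplicate, ≥3 experiments. Values were given as area percentage, mean ± SD.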

[6] = biological target: RAC-alpha serine/threonine-protein kinase (Homo sapiens) (UniProt P31749); assay: Inhibition of IL8-induced Akt phosphorylation in human neutrophils at 0.05 uM
Sequence of RAC-alpha serine/threonine-protein kinase (Homo sapiens) (P31749 whole entry): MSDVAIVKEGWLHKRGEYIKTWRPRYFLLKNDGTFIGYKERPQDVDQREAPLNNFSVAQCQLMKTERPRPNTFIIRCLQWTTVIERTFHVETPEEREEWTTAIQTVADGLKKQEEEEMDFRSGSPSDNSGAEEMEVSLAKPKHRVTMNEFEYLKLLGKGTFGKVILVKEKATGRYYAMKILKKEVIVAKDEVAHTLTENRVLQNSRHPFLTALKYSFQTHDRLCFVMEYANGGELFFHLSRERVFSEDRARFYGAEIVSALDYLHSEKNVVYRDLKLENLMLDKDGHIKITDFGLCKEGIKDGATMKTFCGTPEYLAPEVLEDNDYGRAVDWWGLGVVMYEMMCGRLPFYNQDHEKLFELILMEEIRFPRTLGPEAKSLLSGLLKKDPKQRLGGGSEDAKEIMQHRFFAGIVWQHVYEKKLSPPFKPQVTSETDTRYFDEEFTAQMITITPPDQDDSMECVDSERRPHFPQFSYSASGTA
Method in brief: (§2)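 Purified human neutrophils (1 × 10⁷ cells/mL) were pretreated 30 min with compound, then exposed to 10 nM IL8 or none for 5 min at 37 °C. Cells were lysed in NP40 buffer, and protein was quantified by BCA. Then […] protein per lane was run on 12% SDS-PAGE, blotted to nitrocellulose, and probed overnight at 4 °C with anti-phospho-Akt mAb. Detection was by ECL.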

[7] = biological target: Proto-oncogene tyrosine-protein kinase Src (Homo sapiens) (UniProt P12931); assay: Binding affinity to SRC
Sequence of Proto-oncogene tyrosine-protein kinase Src (Homo sapiens) (P12931 2-536 limits assumed): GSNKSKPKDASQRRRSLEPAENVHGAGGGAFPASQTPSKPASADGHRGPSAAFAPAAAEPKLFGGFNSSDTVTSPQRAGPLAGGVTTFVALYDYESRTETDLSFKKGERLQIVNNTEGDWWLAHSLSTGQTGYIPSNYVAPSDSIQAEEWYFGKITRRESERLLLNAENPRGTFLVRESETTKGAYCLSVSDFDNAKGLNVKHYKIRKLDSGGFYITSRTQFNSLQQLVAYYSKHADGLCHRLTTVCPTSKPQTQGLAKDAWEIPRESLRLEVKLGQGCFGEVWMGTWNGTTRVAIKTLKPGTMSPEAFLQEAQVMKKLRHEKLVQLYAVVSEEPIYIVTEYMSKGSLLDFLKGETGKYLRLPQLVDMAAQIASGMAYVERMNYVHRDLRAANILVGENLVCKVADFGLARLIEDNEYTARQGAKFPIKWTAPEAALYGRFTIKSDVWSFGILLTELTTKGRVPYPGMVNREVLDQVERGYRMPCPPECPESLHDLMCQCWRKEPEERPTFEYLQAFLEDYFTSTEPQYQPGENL

[8] = biological target: Tyrosine-protein kinase Fgr (Homo sapiens) (UniProt P09769); assay: Binding affinity to Fgr
Sequence of Tyrosine-protein kinase Fgr (Homo sapiens) (P09769 2-529 limits assumed): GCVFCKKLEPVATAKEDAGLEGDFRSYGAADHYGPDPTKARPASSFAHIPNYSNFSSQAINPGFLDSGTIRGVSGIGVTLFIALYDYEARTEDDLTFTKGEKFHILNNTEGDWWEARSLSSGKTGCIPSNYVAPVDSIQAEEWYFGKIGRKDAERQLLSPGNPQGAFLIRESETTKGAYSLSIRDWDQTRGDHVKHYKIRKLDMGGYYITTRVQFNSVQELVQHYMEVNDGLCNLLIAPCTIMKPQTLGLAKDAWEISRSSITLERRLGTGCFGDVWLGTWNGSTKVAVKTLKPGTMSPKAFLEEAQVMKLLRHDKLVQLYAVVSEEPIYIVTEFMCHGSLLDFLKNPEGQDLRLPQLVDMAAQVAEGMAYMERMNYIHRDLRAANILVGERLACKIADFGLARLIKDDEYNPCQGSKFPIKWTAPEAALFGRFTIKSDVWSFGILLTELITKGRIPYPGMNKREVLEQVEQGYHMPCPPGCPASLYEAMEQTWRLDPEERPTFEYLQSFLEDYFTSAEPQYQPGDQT

[9] = biological target: Tyrosine-protein kinase HCK (Homo sapiens) (UniProt P08631); assay: Binding affinity to Hck
Sequence of Tyrosine-protein kinase HCK (Homo sapiens) (P08631 2-526 limits assumed): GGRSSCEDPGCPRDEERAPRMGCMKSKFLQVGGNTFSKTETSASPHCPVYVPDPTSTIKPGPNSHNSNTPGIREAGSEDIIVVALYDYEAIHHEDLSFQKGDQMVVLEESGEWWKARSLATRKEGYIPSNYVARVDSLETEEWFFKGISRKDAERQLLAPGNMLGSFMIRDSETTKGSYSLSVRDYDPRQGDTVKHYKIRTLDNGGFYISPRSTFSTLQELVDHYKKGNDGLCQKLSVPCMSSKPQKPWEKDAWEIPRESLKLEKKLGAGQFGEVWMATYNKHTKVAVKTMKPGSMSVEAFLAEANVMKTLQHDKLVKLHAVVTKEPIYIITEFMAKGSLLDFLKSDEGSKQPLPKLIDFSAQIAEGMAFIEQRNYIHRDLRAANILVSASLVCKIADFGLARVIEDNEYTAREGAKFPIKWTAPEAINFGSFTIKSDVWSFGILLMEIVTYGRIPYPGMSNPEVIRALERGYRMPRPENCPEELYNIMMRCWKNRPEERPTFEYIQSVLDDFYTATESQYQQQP

[10] = biological target: Mitogen-activated protein kinase 14 (Homo sapiens) (UniProt Q16539); assay: Binding affinity to p38alpha
Sequence of Mitogen-activated protein kinase 14 (Homo sapiens) (Q16539 whole entry): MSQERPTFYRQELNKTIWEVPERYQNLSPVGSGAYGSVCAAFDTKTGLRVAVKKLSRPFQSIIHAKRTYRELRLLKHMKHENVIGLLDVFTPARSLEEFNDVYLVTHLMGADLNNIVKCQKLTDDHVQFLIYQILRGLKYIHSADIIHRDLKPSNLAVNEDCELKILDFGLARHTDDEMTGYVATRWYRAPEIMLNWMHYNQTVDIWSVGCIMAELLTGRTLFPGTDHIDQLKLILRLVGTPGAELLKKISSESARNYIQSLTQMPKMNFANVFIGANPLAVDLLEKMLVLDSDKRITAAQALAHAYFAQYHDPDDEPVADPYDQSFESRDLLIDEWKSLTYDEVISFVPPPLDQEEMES

[11] = biological target: Mitogen-activated protein kinase 1 (Homo sapiens) (UniProt P28482); assay: Binding affinity to ERK2
Sequence of Mitogen-activated protein kinase 1 (Homo sapiens) (P28482 whole entry): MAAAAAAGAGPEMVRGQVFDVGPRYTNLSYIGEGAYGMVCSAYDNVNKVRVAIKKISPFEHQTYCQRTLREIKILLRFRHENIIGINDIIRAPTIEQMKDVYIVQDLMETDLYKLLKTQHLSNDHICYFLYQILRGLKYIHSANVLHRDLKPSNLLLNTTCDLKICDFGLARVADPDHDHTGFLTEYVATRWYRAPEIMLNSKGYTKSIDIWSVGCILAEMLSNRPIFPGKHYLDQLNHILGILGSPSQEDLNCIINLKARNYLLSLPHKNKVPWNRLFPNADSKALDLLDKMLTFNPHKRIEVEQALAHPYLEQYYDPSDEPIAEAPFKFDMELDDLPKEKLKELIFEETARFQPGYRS

Homo sapiens [12] = species: Homo sapiens; assay: Inhibition of pyk2 60-70Kda region in human neutrophils assessed as reduction of IL8 stimulated tyrosin phosphorylation at 0.01 uM after 30 mins; method in brief: as §1
Homo sapiens [13] = species: Homo sapiens; assay: Inhibition of pyk2 50Kda region in human neutrophils assessed as reduction of IL8 stimulated tyrosin phosphorylation at 0.01 uM after 30 mins; method in brief: as §1
[14] = biological target: RAC-alpha serine/threonine-protein kinase (Homo sapiens) (UniProt P31749); assay: Inhibition of IL8-induced Akt phosphorylation in human neutrophils at 0.01 uM; method in brief: as §2
Homo sapiens [15] = species: Homo sapiens; assay: Inhibition of pyk2 60-70Kda region in human neutrophils assessed as reduction of IL8 stimulated tyrosin phosphorylation at 0.06 uM after 30 mins; method in brief: as §1
Homo sapiens [16] = species: Homo sapiens; assay: Inhibition of pyk2 50Kda region in human neutrophils assessed as reduction of IL8 stimulated tyrosin phosphorylation at 0.06 uM after 30 mins; method in brief: as §1
[17] = biological target: RAC-alpha serine/threonine-protein kinase (Homo sapiens) (UniProt P31749); assay: Inhibition of IL8-induced Akt phosphorylation in human neutrophils at 0.06 uM; method in brief: as §2

Activity [1]	Activity [2]	Activity [3]	inhibition (Homo sapiens [4])	inhibition (Homo sapiens [5])	Activity [6]	Activity [7]	Activity [8]	Activity [9]	Activity [10]	Activity [11]	inhibition (Homo sapiens [12])	inhibition (Homo sapiens [13])	Activity [14]	inhibition (Homo sapiens [15])	inhibition (Homo sapiens [16])	Activity [17]	Compound	Activity (Neutrophil)
inactive	inactive	inactive	81%	71%	inactive	inactive	inactive	inactive	inactive	inactive	–	–	–	–	–	–	CCOC(=O)c1cnn(CC(O)c2ccccc2)c1NC(=O)Nc1ccccc1 (stereo unspecified)	97%
inactive	inactive	inactive	–	–	–	inactive	inactive	inactive	inactive	inactive	63%	70%	inactive	–	–	–	CCOC(=O)c1cnn(CC(O)c2ccccc2)c1NC(=O)NCc1ccccc1 (stereo unspecified)	69%
inactive	inactive	inactive	–	–	–	inactive	inactive	inactive	inactive	inactive	–	–	–	53%	20%	inactive	CCOC(=O)c1cnn(CC(O)c2ccccc2)c1NC(=O)NC(C)C (stereo unspecified)	97%
